Assay results from different studies.
Target: Receptor tyrosine-protein kinase erbB-4 (ERBB4, Homo sapiens, UniProt Q15303)

SMILES | assay | setting | remaining binding [%]
CC(C)(C)c1ccc(-c2nc(CBr)nn2-c2cccc(O)c2)cc1 | cell-free assay, competition with immobilised ligand | 10 µM | 88
CN(C)c1nccc(-c2cnc3ncccn23)n1 | binding | 1 µM | 89
c1cncc(-c2cccc(Nc3nccc(NC4CCCCC4)n3)c2)c1 | binding, competition with immobilised ligand | 10 µM | 85
O=C(c1ccc(Nc2ncc(Cl)c(-c3cc4ccccc4s3)n2)cc1)N1CCC(N2CCCC2)CC1 | binding, competition with immobilised ligand | 1 µM | 98
COc1cccc(CNC(=O)c2nc3scc(COCc4ccc(C(=O)O)cc4)c3c(=O)[nH]2)c1 | cell-free assay, competition with immobilised ligand | 1 µM | 86.1
N[C@H]1CCN(c2nccc(-c3cnn4ncccc34)n2)C1 | binding | 1 µM | 84
O=C(N[C@H]1CCCCC/C=C\C2C[C@@]2(C(=O)O)NC(=O)[C@@H]2C[C@@H](Oc3ccncc3)CN2C1=O)OC1CCCC1 (stereo partly shown) | binding, competition with immobilised ligand | 1 µM | 100
COc1ncc2cc3ccccc3nc2c1C#N | cell-free assay, competition with immobilised ligand | 5 µM | 96
O=C(c1ccc(Nc2nccc(-c3cc4ccccc4s3)n2)cc1)N1CCC(N2CCCC2)CC1 | binding, competition with immobilised ligand | 1 µM | 93
Cc1cnn2ncc(-c3ccnc(N(C)C)n3)c2c1 | binding | 1 µM | 65
Cc1noc([C@H]2C[C@@H](c3ccc(C(F)(F)F)cc3)CN(C(=O)N3CCS(=O)(=O)C3)C2)n1 | cell-free assay, competition with immobilised ligand | 1 µM | 100
O=C(c1ccc(Nc2ncc(Cl)c(-c3ccc(Cl)s3)n2)cc1)N1CCC(N2CCCC2)CC1 | binding, competition with immobilised ligand | 1 µM | 100
C[C@@H](c1ccc(-n2cnc3c(N)ncnc32)cc1)N1CCc2nn(C)c(Cc3ccccc3)c2C1=O | binding, competition with immobilised ligand | 0.1 µM | 73
F[C@@H]1CCN(c2nccc(-c3cnn4ncccc34)n2)C1 | binding | 1 µM | 82
COc1ccc2c(c1)O[C@H](c1ccc(OC)c(OC)c1)C[C@@H]2NC(=O)C1(c2ccc3c(c2)OC(F)(F)O3)CC1 | cell-free assay, competition with immobilised ligand | 1 µM | 94
C[C@@H]1CCN(c2nccc(-c3cnn4ncccc34)n2)C1 | binding | 1 µM | 79
CN(C)C(=O)Cn1cc(-c2nc(C3(c4ccc(-c5cnc(N)nc5)cc4)CC3)no2)cn1 | cell-free assay, competition with immobilised ligand | 1 µM | 100
O=C(NCC1CCOCC1)c1n[nH]cc1NC(=O)c1c(F)cccc1F | binding, competition with immobilised ligand | 1 µM | 100
COc1cc(-c2cn(C3CCc4c(F)cccc4N(CC(F)(F)F)C3=O)nn2)ccc1-n1cnc(C)c1 (stereo not shown) | cell-free assay, competition with immobilised ligand | 1 µM | 100
CNC(=O)[C@@H]1CC[C@@H](n2c(-c3ccc4cnccc4c3)nc3ccc(C(=O)NCc4cccc(C(N)=O)c4)cc32)C1 | binding, competition with immobilised ligand | 1 µM | 100
C[C@H](NC(=O)c1cnc2n1[C@](C)(Cc1ccc(C#N)cc1)C(=O)N2c1cc(Cl)c(F)c(Cl)c1)C(=O)NC1(c2ccccn2)CC1 | cell-free assay, competition with immobilised ligand | 1 µM | 100
c1cnn2ncc(-c3ccnc(N4CCC45COC5)n3)c2c1 | binding | 1 µM | 76
